System: MS2 coat protein
Experiment: apparent Kd, MS2 coat protein; higher = weaker binding; RNA-MaP array; FMN 200 µM where present
Summary of the method: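 Designs were transcribed by stalled E. coli RNA polymerase on Illumina sequencing-chip clusters. They were titrated with SNAP-549-labelled MS2 coat protein from 0.7 or 1.5 nM, doubling to 3 µM, without and then with constant ligand. Buffer: 100 mM Tris-HCl pH 7.5, 80 mM KCl, 4 mM MgCl2, BSA, DTT, yeast tRNA, Tween-20. Green signal was normalised to red-channel RNA signal and control-cluster median Fmax. Apparent Kd is the median of filtered per-cluster binding-curve fits.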

[1] = designed as: ON switch for flavin mononucleotide, no ligand
[2] = ligand present: flavin mononucleotide, designed as: ON switch for flavin mononucleotide
[3] = designed as: OFF switch for flavin mononucleotide, no ligand
[4] = ligand present: flavin mononucleotide, designed as: OFF switch for flavin mononucleotide

| Sequence | apparent Kd [1] [nM] | apparent Kd [2] [nM] | apparent Kd [3] [nM] | apparent Kd [4] [nM] |
| --- | --- | --- | --- | --- |
| UGGUACUAGGGAGGAUAUGGGAAGAUACAUGAGGAUCACCCAUGUUUAAGAAUGCGGAGAGGCAACUAGAAGGCCCUAGUACCU | 351 | 18.9 |  |  |
| AGCUGGUGACAGCAAGAAUUUUAACAUGAGGAUCACCCAUGUAGAAGGCUGUACGGUUACCGUACAGAGGAUAUACAUAGAAAG |  |  | 43.2 | 62.2 |
| GGGUAGAUCCGAGGAUAUACAAUCCGGAAACGGUACAUGAGGAUCACCCAUGUAGAAGGCGGAUCUACAGGUACUAAAGUACCC |  |  | 6.32 | 8.65 |
| AUCAGCACGUGAGGAUAUGCGUCACUGCGUCAGCAGUGCGGUAAGAUCACAUGAGGAUCACCCAUGUAGAAGGCACGAGCUGAU |  |  | 21.4 | 49.8 |
| GGUCCACAUGAGGAUCACCCAUGUUAGGAUAUCUCGCCCGAGCCCAUAUGGGCCAGGCAGAGAAGGAAUGUGAA |  |  | 23.7 | 23.5 |
| GUCAGCUCGGGAGGAUAUACAACACUGCUUCGGCAGUGUAUUAAGAUCACAUGAGGAUCACCCAUGUAGAAGGCACGAGCUGAU |  |  | 7.79 | 51 |
| AUAUUUAAUGAGGAUAUCGUUGCGGGUACGUAGCGAGAAGGCAUUACAUGAGGAUCACCCAUGUAGUGUGGGUU |  |  | 21.3 | 68.3 |
| UUCAUGUGAGGAUAUAGUACUCCUUCUAUUAUUUUUGAGUAUUAGAAGGCACAUGAGGAUCACCCAUGUAGUAC |  |  | 28.1 | 46.9 |
| GUUACACAUGAGGAUCACCCAUGUAAGGAUAUGCUGCGGUCGCGCUGACGUGACUGCAGCAGAAGGUACAAAUG |  |  | 77.4 | 92.1 |
| AGUAAGAUGCAGAAGGUGUUAGCUAGAGCUACGACAUGAGGAUCACCCAUGUACUAGAAACAGUACAAGGAUAUGCAUCUUACA | 18.1 | 6.28 |  |  |
| AUAGCUCUCUAGAAGGACCAAGCAGUAUACCAUCAGGUAUAUACGCUAGGUAGGAUAUGGGACAUGAGGAUCACCCAUGUGUAG | 53.9 | 33.9 |  |  |
| AAACCGCAAGGAUAUUGUGGCGCUGACAUGAGGAUCACCCAUGUGGUGCUAGUCCCGCUGCGAGAAGGUGUGUAAA |  |  | 12.4 | 26.8 |
| GUGCCUAACUAGAAGGCCGAUAGCAAAGCUAUCGGAGGAUAUGGGUUCCGGAAACGGACAUGAGGAUCACCCAUGUGGCACAAA | 86.5 | 12.8 |  |  |
| AAACAUGUCCGAGGAUAUCUGGAAACAUUUUCAAGAGAAGGCGGACAUGAGGAUCACCCAUGUCUCUCCUCAUCAAGUCCAAGU |  |  | 8.47 | 46.2 |
| UUUAUAUUCAGAGGAUAUUGAUGUUGUAUUUUACAAGAAGGCUGUUUGUUUUGUAAUGUUAUUAUACAUGAGGAUCACCCAUGU | 20.6 | 17.3 |  |  |
| GGCGGGCGGGAGGAUAUUCGGGCUGUUUGGCUUGGAGAAGGCUCGACAUGAGGAUCACCCAUGUUUGGGUCGCC |  |  | 16.2 | 27 |
| GUCGGAAACGACAAUGAUAGGACUGAGGAUAUACAUAAGUAAGUCCUUACAUGAGGAUCACCCAUGUAGAAGGCAGUCCUAUCU |  |  | 43.9 | 502 |
| UUUGAUGUUGAGGAUAUGCUUUUUUUUAUUAUAGCAGAAGGCGAUACAUGAGGAUCACCCAUGUUCAUGGCUUU |  |  | 12.8 | 15.5 |
| UUAAAUCAUGUAGGAUAUGCAUGGCGAAGCUACGCAGAAGGACAUGAGGAUCACCCAUGUUAUAGCUACCGAAUAAGGUGGCAA |  |  |  | 224 |
| GUCAUGUCAGGAUAUGCUUAUGAUGAGUGCUCAGACAUGAUGCAGAAGGGACAUGAGGAUCACCCAUGUACUGA |  |  | 22.4 | 26.8 |
| UGGUACUAGGGAGGAUAUGGGAAGAUACAUGAGGAUCACCCAUGUUUAAGAAUGCCGAGACGCAACUAGAAGGCCCUAGUACCU | 354 | 20.9 |  |  |
| GUAUAUCACUAAGGAUAUCUGUAUUUUGUUGAAACAUGAGGAUCACCCAUGUUCAUGAAAUUAUAGGAGAAGGUAGAGAUAUAC | 4.96 | 4.57 |  |  |
| ACGUGACGUUAGGAUAUUAACUACCUGCCAUCUUAAGAAGGAACGACAUGAGGAUCACCCAUGUGAAUCCGCGA |  |  | 26.7 | 27 |

— the EternaBench riboswitch data
